Assay results published in ChEMBL document CHEMBL2396639, “Peptidomimetic modification improves cell permeation of bivalent farnesyltransferase inhibitors” (Bioorg Med Chem, 2013).
pKi: −log10 of the molar value. Activity calls are given as the source filed them. No cut-off for these calls is given here. Residues, ends and D or L forms follow the SMILES beside them. *: point of attachment. X1 = NCC(CN)CCOc1cc(C(=O)*)cc(OCCC(CN)CN)c1OCCC(CN)CN; Ahx = NCCCCCC(=O)O

Columns and labels:
[1] = target: T1, Protein farnesyltransferase (Homo sapiens, UniProt P49354+P49356); test: Inhibition of recombinant FTase (unknown origin)-mediated K-Ras4B model peptide KKKKKKSK(Dans)TKCVIM farnesylation by fluorescence plate reader analysis in presence of FPP; type: protein-complex assay
Method in brief: (§1)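 Recombinant mammalian FTase (50 nM) with dansylated K-Ras4B peptide (1 μM) and FPP (5 μM). Compound tested at 0–500 μM in 50 mM Tris HCl pH 7.5 at 30 °C. Reagents spotted separately, and buffer addition starts the reaction. Fluorescence (ex 340/em 520 nm) followed for 5 min on a plate reader, n = 3. IC50 converted to Ki by Cheng-Prusoff with peptide Km 0.033 μM.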

[2] = target: T1, Protein farnesyltransferase; test: Inhibition of FTase (unknown origin)-mediated K-Ras4B model peptide KKKKKKSK(Dans)TKCVIM farnesylation by microplate reader analysis; type: protein-complex assay; method in brief: as §1
A549 [3] = test: Drug uptake in human A549 cells assessed as accumulation on plasma membrane at 25 uM after 3 hrs by confocal microscopy; type: ADME, cell-based; conditions: a549, 3 h
Method in brief: (§2)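 A549 cells grown in RPMI 1640 with 10% heat-inactivated FBS at 37 °C, 5% CO2. Seeded on glass dish at 1×10^5 cells/mL, adhered overnight. Fluorescent BODIPY-labelled compound added from DMSO stock at 25 μM (0.1% DMSO final), 3 h at 37 °C. Cells washed four times with PBS, covered with Opti-MEM, imaged by laser scanning confocal microscopy.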

A549 [4] = test: Cellular uptake in human A549 cells at 25 uM after 3 hrs by confocal microscopy; type: ADME, cell-based; conditions: a549, 3 h; method in brief: as §2
[5] = Drug uptake in human A549 cell cytosol at 25 uM after 3 hrs by confocal microscopy; type: ADME, cell-based; method in brief: as §2
[6] = Drug uptake in human A549 cell nucleus at 25 uM after 3 hrs by confocal microscopy; type: ADME, cell-based; conditions: a549, 3 h; method in brief: as §2
[7] = target: T1, Protein farnesyltransferase; test: Inhibition of FTase-mediated prenylation in human A549 cells assessed as inhibition of HDJ-2 processing at 10 to 100 uM treated twice on day 1 and day 3 followed by incubation for 4 days by Western blot analysis; type: cell-based
Method in brief: (§3)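 T24 cells (MEM) or A549 cells (RPMI 1640), each with 10% bovine serum. Cells treated twice with compound at 10, 30 and 100 μM, or DMSO control, then harvested on day 4 and lysed in Tris pH 7.6/Triton X-100 buffer. Lysate (5 µg) run on 7.5% SDS-PAGE, transferred to PVDF, probed with anti-HDJ-2. Read as band shift from processed to unprocessed HDJ-2, detected by HRP anti-rabbit IgG with ECL.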

T-24 = test: Inhibition of GGTase1-mediated prenylation in human T24 cells assessed as inhibition of Rap1A processing at 10 to 100 uM treated twice on day 1 and day 3 followed by incubation for 4 days by Western blot analysis; type: cell-based
Method in brief: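 T24 cells grown in MEM with 10% bovine serum. Treated twice with compound at 10, 30 and 100 μM, or DMSO control, then harvested on day 4 and lysed. Lysate (5 µg) run on 12.5% SDS-PAGE, transferred to PVDF, probed with anti-Rap1A. Geranylgeranylation read as shift from processed to unprocessed Rap1A band, detected by HRP anti-rabbit IgG with ECL.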

[8] = target: T1, Protein farnesyltransferase; test: Inhibition of FTase-mediated prenylation in human T24 cells assessed as inhibition of HDJ-2 processing at 10 to 100 uM treated twice on day 1 and day 3 followed by incubation for 4 days by Western blot analysis; type: cell-based; conditions: T-24; method in brief: as §3

**Q.** With CSCC[C@H](NC(=O)c1ccc(NC[C@@H](N)CS)cc1)C(=O)O as the compound, how does the pKi [1] read?
**A.** The pKi was 6.11.

**Q.** With CC[C@H](C)[C@H](NC(=O)[C@@H](NC(=O)[C@@H](N)CS)C(C)C)C(=O)N[C@@H](CCSC)C(=O)O as the compound, how does the pKi [2] read?
**A.** Its pKi is 5.96.

**Q.** For CC[C@H](C)[C@H](NC(=O)[C@@H](NC(=O)[C@H](CS)NC(=O)CCNC(=O)[C@H](CCCCNC(=O)CCC1=C2C(C)=CC(C)=[N+]2[B-](F)(F)n2c(C)cc(C)c21)NC(=O)c1cc(OCCC(CN)CN)c(OCCC(CN)CN)c(OCCC(CN)CN)c1)C(C)C)C(=O)N[C@@H](CCSC)C(=O)O, which Drug uptake (A549 [3]) is on record?
**A.** Its Drug uptake is “Not Active”.

**Q.** For CC1=CC(C)=[N+]2C1=C(CCC(=O)NCCCC[C@H](NC(=O)c1cc(OCCC(CN)CN)c(OCCC(CN)CN)c(OCCC(CN)CN)c1)C(=O)O)c1c(C)cc(C)n1[B-]2(F)F, which Drug uptake (A549 [4]) is on record?
**A.** Its Drug uptake is “Active”.

**Q.** For COC(=O)[C@H](CCSC)NC(=O)c1ccc(NC[C@H](CS)NC(=O)CCNC(=O)[C@H](CCCCNC(=O)CCC2=C3C(C)=CC(C)=[N+]3[B-](F)(F)n3c(C)cc(C)c32)NC(=O)c2cc(OCCC(CN)CN)c(OCCC(CN)CN)c(OCCC(CN)CN)c2)cc1, which Drug uptake [5] is on record?
**A.** Its Drug uptake is “Active”.

**Q.** What about the Drug uptake [6] of the same compound?
**A.** The Drug uptake was “Not Active”.

**Q.** With CSCC[C@H](NC(=O)c1ccc(NC[C@H](CS)NC(=O)CCCCCNC(=O)c2cc(OCCC(CN)CN)c(OCCC(CN)CN)c(OCCC(CN)CN)c2)cc1)C(=O)O as the compound, how does the pKi [1] read?
**A.** Its pKi is 6.08.

**Q.** With CC[C@H](C)[C@H](NC(=O)[C@@H](NC(=O)[C@H](CS)NC(=O)CCCCCNC(=O)c1cc(OCCC(CN)CN)c(OCCC(CN)CN)c(OCCC(CN)CN)c1)C(C)C)C(=O)N[C@@H](CCSC)C(=O)O ({X1-Ahx}-CVIM-OH) as the compound, how does the pKi [1] read?
**A.** The pKi was 7.82.

**Q.** What about the pKi [2] of the same compound?
**A.** Its pKi is 8.30.

**Q.** What about the inhibition [7] of the same compound?
**A.** Its inhibition is “inactive”.

**Q.** Which inhibition (T-24) does the source give for COC(=O)[C@H](CCSC)NC(=O)c1ccc(NC[C@H](CS)NC(=O)CCCCCNC(=O)c2cc(OCCC(CN)CN)c(OCCC(CN)CN)c(OCCC(CN)CN)c2)cc1 here?
**A.** The inhibition was “inactive”.

**Q.** What about the inhibition [7] of the same compound?
**A.** The inhibition was “Active”.

**Q.** What about the inhibition [8] of the same compound?
**A.** Its inhibition is “Active”.
